Measurements of several laboratories.
Protocols differ between the studies behind these lines.
Target: Mitogen-activated protein kinase 12 (MAPK12, Homo sapiens, UniProt P53778)
Sequence (P53778 1-367, as in one of the studies): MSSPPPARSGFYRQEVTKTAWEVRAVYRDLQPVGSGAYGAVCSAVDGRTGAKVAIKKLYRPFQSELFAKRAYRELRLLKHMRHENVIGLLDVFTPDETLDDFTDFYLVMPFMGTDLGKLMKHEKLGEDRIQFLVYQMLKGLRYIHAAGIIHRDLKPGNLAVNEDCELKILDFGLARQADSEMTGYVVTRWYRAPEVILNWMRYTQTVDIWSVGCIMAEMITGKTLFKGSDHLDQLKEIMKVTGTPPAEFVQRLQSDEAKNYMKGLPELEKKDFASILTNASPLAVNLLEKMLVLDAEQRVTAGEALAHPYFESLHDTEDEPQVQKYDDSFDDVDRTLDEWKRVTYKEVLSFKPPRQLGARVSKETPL

With `CCN1CCN(Cc2ccc(C(=O)Nc3ccc(C)c(Oc4ccc5c(c4)CC(=O)N5)c3)cc2C(F)(F)F)CC1` the remaining binding was 100% (binding; competition with immobilised ligand; 1 µM).
The remaining binding of `CN(CCCC(F)(F)F)c1nccc(-c2cnn3ncccc23)n1` is reported as 100% (binding; 1 µM).
`O=C(Nc1cccnn1)N1CC(C/C=C/c2cncc(Oc3ccc(C(F)(F)F)cn3)n2)C1` has a remaining binding of 100% (cell-free assay; competition with immobilised ligand; 1 µM).
The remaining binding of `F[C@@H]1CCN(c2nccc(-c3cnn4ncccc34)n2)C1` is reported as 100% (binding; 1 µM).
`O=C(c1ccc(Nc2nccc(-c3cc4ccccc4s3)n2)cc1)N1CCC(N2CCCC2)CC1` gave a remaining binding of 88% (binding; competition with immobilised ligand; 1 µM).
`N[C@H]1CCN(c2nccc(-c3cnn4ncccc34)n2)C1` gave a remaining binding of 86% (binding; 1 µM).
`Cc1c[nH]c2nccc(Oc3c(F)cc(Nc4cc(Cl)nc(N)n4)cc3F)c12` has a remaining binding of 100% (cell-free assay; competition with immobilised ligand; 0.1 µM).
`O=C(Nc1c[nH]nc1C(=O)NC1CCNCC1)c1cc(F)cc(F)c1` gave a remaining binding of 100% (binding; competition with immobilised ligand; 1 µM).
The remaining binding of `Cc1nc(N2CC[C@@H](O)C2)ncc1-c1cc(C(F)(F)F)cc2[nH]ncc12` is reported as 100% (binding; competition with immobilised ligand; 1 µM).
The remaining binding of `c1cncc(-c2cccc(Nc3nccc(NC4CCCCC4)n3)c2)c1` is reported as 84% (binding; competition with immobilised ligand; 10 µM).
`O=C(Nc1cnc(Oc2ccc(F)cc2)nc1)N1CCc2ncccc2[C@@H]1c1ccc(F)cc1` has a remaining binding of 96% (cell-free assay; competition with immobilised ligand; 1 µM).
`CN(C)c1nccc(-c2cnn3ncccc23)n1` gave a remaining binding of 60% (binding; 1 µM).
The remaining binding of `O=C(NCCCN1CCOCC1)c1ccc(Nc2ncc(Cl)c(-c3ccc(Cl)s3)n2)cc1` is reported as 100% (binding; competition with immobilised ligand; 1 µM).
`C[C@@H](c1ccc(-n2cnc3c(N)ncnc32)cc1)N1CCc2nn(C)c(Cc3ccccc3)c2C1=O` has a remaining binding of 90% (binding; competition with immobilised ligand; 0.1 µM).
For `CC1=C(C#N)C(c2ccc3c(c2)c(NC(=O)c2ccccc2C)nn3C)C(C#N)=C(C)N1`, the remaining binding was 68% (cell-free assay; competition with immobilised ligand; 1 µM).
For `CN(C)c1nccc(-c2cnc3ncccn23)n1`, the remaining binding was 90% (binding; 1 µM).
The remaining binding of `Cc1cnc(Nc2ccc(C(=O)N3CCC(N4CCCC4)CC3)cc2)nc1-c1cc2ccccc2s1` is reported as 81% (binding; competition with immobilised ligand; 1 µM).
With `C[C@@H]1CN(c2cc(-c3n[nH]c4ccc(OC5(C)CC5)cc34)ncn2)C[C@H](C)O1` the remaining binding was 96% (cell-free assay; competition with immobilised ligand; 0.1 µM).
With `COc1cnc(Nc2cccc(S(N)(=O)=O)c2)nc1N1CCN(c2ccccc2)C(=O)C1` the remaining binding was 100% (binding; competition with immobilised ligand; 1 µM).
For `C[C@@H]1CCN(c2nccc(-c3cnn4ncccc34)n2)C1`, the remaining binding was 47% (binding; 1 µM).
With `COc1ncc2cc3ccccc3nc2c1C#N` the remaining binding was 96% (cell-free assay; competition with immobilised ligand; 5 µM).
